Experimental data: PubChem BioAssay AID504495 (The Scripps Research Institute Molecular Screening Center, 2011)

Target: Platelet-activating factor acetylhydrolase 2, cytoplasmic (Mus musculus) (UniProt Q8VDG7)
Experiment: in situ blockade of mouse PAFAH2 activity – cell-based, gel-based competitive ABPP, fluorescence, powder samples, late-stage follow-up (AID 504495)
Conditions: BW5147 murine T cells, FP-Rh, 4 h, at 0.03 µM, active compounds read high
In short: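 Assay system: Murine BW5147 T cells | Quantity: Soluble lysate protein at 1 mg/mL for probe labeling | Also added: FP-Rh probe 2 µM | Compound dosing: One dose, 30 nM | Timing: Compound exposure 4 h, 37 °C, probe 30 min, 25 °C | Detection: SDS-PAGE in-gel fluorescence | Benchmarks: DMSO-treated cells, blank gel background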

Platelet-activating factor acetylhydrolase 2, cytoplasmic (Mus musculus), sequence (Q8VDG7 whole entry, looked up): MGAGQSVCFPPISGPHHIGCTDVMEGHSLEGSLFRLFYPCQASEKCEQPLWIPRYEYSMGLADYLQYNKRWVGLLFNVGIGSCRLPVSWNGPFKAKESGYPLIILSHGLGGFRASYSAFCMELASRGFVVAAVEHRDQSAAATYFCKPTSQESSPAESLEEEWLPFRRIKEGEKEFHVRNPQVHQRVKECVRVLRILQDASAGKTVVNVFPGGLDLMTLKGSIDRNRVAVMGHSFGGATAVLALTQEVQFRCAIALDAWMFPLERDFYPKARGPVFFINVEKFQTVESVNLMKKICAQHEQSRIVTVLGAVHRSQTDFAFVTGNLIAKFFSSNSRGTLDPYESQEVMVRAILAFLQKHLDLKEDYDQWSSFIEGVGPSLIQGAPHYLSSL

SMILES: O=C(N1CCCC1)n1ncc(-c2ccc(-c3ccccc3)cc2)n1
- inhibition: 100%
